Reference: ChEMBL document CHEMBL1649256, “Comparison of assessment of oxygen consumption, Etest, and CLSI M38-A2 broth microdilution methods for evaluation of the susceptibility of Aspergillus fumigatus to posaconazole” (2009)
In brackets after ≈: the same amount, converted by molar mass.

Experiments:
Assay type in all cases: functional
Aspergillus fumigatus [1] = assay: Antimicrobial activity against Aspergillus fumigatus isolate 40 by oxygen consumption method
Summary of the method: (§1)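 Conidial suspension in RPMI 1640 broth, tested at two posaconazole levels (0.25 and 2 μg/ml). Agitated for 12 h at 37°C in a biological oxygen monitor. MIC derived from continuous monitoring and quantification of the available oxygen.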

Aspergillus fumigatus [2] = assay: Antimicrobial activity against Aspergillus fumigatus isolate 43 by oxygen consumption method
Aspergillus fumigatus [3] = assay: Antimicrobial activity against Aspergillus fumigatus isolate 5 by CLSI M38-A2 broth microdilution method
Aspergillus fumigatus [4] = assay: Antimicrobial activity against Aspergillus fumigatus isolate 28 after 24 hrs by Etest; details: isolate 28, 24 h
Summary of the method: (§2)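 Etest strips on RPMI 1640 agar with 2% glucose, pH 7.0, run per manufacturer's instructions. Incubated at 35°C; MIC read at 24 h.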

Aspergillus fumigatus [5] = assay: Antimicrobial activity against Aspergillus fumigatus isolate 12 after 48 hrs by Etest; details: isolate 12, 48 h
Summary of the method: (§3)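 Posaconazole Etest strips placed on RPMI 1640 agar with 2% glucose, pH 7.0, and run per the strip maker's instructions. Incubation at 35°C, with the MIC read at 24 h and at 48 h.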

Aspergillus fumigatus [6] = assay: Antimicrobial activity against Aspergillus fumigatus isolate 46 after 24 hrs by Etest; details: isolate 46, 24 h
Aspergillus fumigatus [7] = assay: Antimicrobial activity against Aspergillus fumigatus isolate 11 after 48 hrs by Etest; details: isolate 11, 48 h; summary of the method: as §3
Aspergillus fumigatus [8] = assay: Antimicrobial activity against Aspergillus fumigatus isolate 21 after 48 hrs by Etest; details: isolate 21, 48 h
Summary of the method: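 Etest strips on RPMI 1640 agar with 2% glucose, pH 7.0, run per manufacturer's instructions. Incubated at 35°C; MIC read at 48 h.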

Aspergillus fumigatus [9] = assay: Antimicrobial activity against Aspergillus fumigatus isolate 22 by CLSI M38-A2 broth microdilution method
Summary of the method: (§4)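 Reference broth microdilution per CLSI M38-A2. MIC read as absence of visible growth at 48 h. C. parapsilosis ATCC 22019 and C. krusei ATCC 6258 QC strains run in each test session.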

Aspergillus fumigatus [10] = assay: Antimicrobial activity against Aspergillus fumigatus isolate 50 by CLSI M38-A2 broth microdilution method
Aspergillus fumigatus [11] = assay: Antimicrobial activity against Aspergillus fumigatus isolate 34 after 48 hrs by Etest; details: isolate 34, 48 h
Summary of the method: (§5)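 Posaconazole Etest strips on RPMI 1640 agar with 2% glucose, pH 7.0, run per the strip maker's instructions. Incubated at 35°C. MIC read at 24 h and at 48 h, matching the time in each line.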

Aspergillus fumigatus [12] = assay: Antimicrobial activity against Aspergillus fumigatus isolate 29 by oxygen consumption method
Summary of the method: (§6)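 Conidial suspension in RPMI 1640 broth, 1.5 ml, with two drug concentrations (0.25 and 2 μg/ml). Tubes agitated 12 h at 37°C in a biological oxygen monitor. Available oxygen monitored continuously and quantified to assign the MIC.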

Aspergillus fumigatus [13] = assay: Antimicrobial activity against Aspergillus fumigatus isolate 7 by CLSI M38-A2 broth microdilution method
Aspergillus fumigatus [14] = assay: Antimicrobial activity against Aspergillus fumigatus isolate 29 after 24 hrs by Etest; details: isolate 29, 24 h; summary of the method: as §2
Aspergillus fumigatus [15] = assay: Antimicrobial activity against Aspergillus fumigatus isolate 4 by oxygen consumption method; summary of the method: as §1
Aspergillus fumigatus [16] = assay: Antimicrobial activity against Aspergillus fumigatus isolate 17 by oxygen consumption method
Summary of the method: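 Conidial suspension in RPMI 1640 broth with posaconazole at 0.25 and 2 μg/ml. Tubes agitated 12 h at 37°C in a biological oxygen monitor. Available oxygen was monitored continuously, and the MIC was assigned from the oxygen quantification.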

Aspergillus fumigatus [17] = assay: Antimicrobial activity against Aspergillus fumigatus isolate 27 by CLSI M38-A2 broth microdilution method; summary of the method: as §4
Aspergillus fumigatus [18] = assay: Antimicrobial activity against Aspergillus fumigatus isolate 6 by oxygen consumption method
Aspergillus fumigatus [19] = assay: Antimicrobial activity against Aspergillus fumigatus isolate 35 after 48 hrs by Etest; details: isolate 35, 48 h; summary of the method: as §5
Aspergillus fumigatus [20] = assay: Antimicrobial activity against Aspergillus fumigatus isolate 21 after 24 hrs by Etest; details: isolate 21, 24 h; summary of the method: as §2
Aspergillus fumigatus [21] = assay: Antimicrobial activity against Aspergillus fumigatus isolate 12 after 24 hrs by Etest; details: isolate 12, 24 h; summary of the method: as §3
Aspergillus fumigatus [22] = assay: Antimicrobial activity against Aspergillus fumigatus isolate 10 by CLSI M38-A2 broth microdilution method
Summary of the method: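 Posaconazole broth microdilution follows CLSI M38-A2. The MIC is the lowest concentration with no visible growth at 48 h. Candida parapsilosis ATCC 22019 and Candida krusei ATCC 6258 were included as QC strains in every run.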

Aspergillus fumigatus [23] = assay: Antimicrobial activity against Aspergillus fumigatus isolate 1 after 48 hrs by Etest; details: isolate 1, 48 h; summary of the method: as §3
Aspergillus fumigatus [24] = assay: Antimicrobial activity against Aspergillus fumigatus isolate 6 after 24 hrs by Etest; details: isolate 6, 24 h
Aspergillus fumigatus [25] = assay: Antimicrobial activity against Aspergillus fumigatus isolate 4 by CLSI M38-A2 broth microdilution method
Summary of the method: (§7)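 CLSI M38-A2 broth microdilution with posaconazole. MIC taken as the lowest concentration with no visible growth at 48 h. C. parapsilosis ATCC 22019 and C. krusei ATCC 6258 were included as QC strains in every run.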

Aspergillus fumigatus [26] = assay: Antimicrobial activity against Aspergillus fumigatus isolate 37 by CLSI M38-A2 broth microdilution method; summary of the method: as §7
Aspergillus fumigatus [27] = assay: Antimicrobial activity against Aspergillus fumigatus isolate 37 after 24 hrs by Etest; details: isolate 37, 24 h; summary of the method: as §5
Aspergillus fumigatus [28] = assay: Antimicrobial activity against Aspergillus fumigatus isolate 37 after 48 hrs by Etest; details: isolate 37, 48 h; summary of the method: as §5
Aspergillus fumigatus [29] = assay: Antimicrobial activity against Aspergillus fumigatus isolate 26 by CLSI M38-A2 broth microdilution method; summary of the method: as §4
Aspergillus fumigatus [30] = assay: Antimicrobial activity against Aspergillus fumigatus isolate 26 after 24 hrs by Etest; details: isolate 26, 24 h; summary of the method: as §2
Aspergillus fumigatus [31] = assay: Antimicrobial activity against Aspergillus fumigatus isolate 50 by oxygen consumption method
Aspergillus fumigatus [32] = assay: Antimicrobial activity against Aspergillus fumigatus isolate 40 by CLSI M38-A2 broth microdilution method; summary of the method: as §7
Aspergillus fumigatus [33] = assay: Antimicrobial activity against Aspergillus fumigatus isolate 48 by oxygen consumption method
Aspergillus fumigatus [34] = assay: Antimicrobial activity against Aspergillus fumigatus isolate 23 by CLSI M38-A2 broth microdilution method; summary of the method: as §4
Aspergillus fumigatus [35] = assay: Antimicrobial activity against Aspergillus fumigatus isolate 20 by oxygen consumption method; summary of the method: as §6
Aspergillus fumigatus [36] = assay: Antimicrobial activity against Aspergillus fumigatus isolate 13 after 24 hrs by Etest; details: isolate 13, 24 h; summary of the method: as §3
Aspergillus fumigatus [37] = assay: Antimicrobial activity against Aspergillus fumigatus isolate 50 after 24 hrs by Etest; details: isolate 50, 24 h
Aspergillus fumigatus [38] = assay: Antimicrobial activity against Aspergillus fumigatus isolate 33 by CLSI M38-A2 broth microdilution method; summary of the method: as §7
Aspergillus fumigatus [39] = assay: Antimicrobial activity against Aspergillus fumigatus isolate 14 after 48 hrs by Etest; details: isolate 14, 48 h; summary of the method: as §3
Aspergillus fumigatus [40] = assay: Antimicrobial activity against Aspergillus fumigatus isolate 42 by oxygen consumption method; summary of the method: as §1
Aspergillus fumigatus [41] = assay: Antimicrobial activity against Aspergillus fumigatus isolate 34 after 24 hrs by Etest; details: isolate 34, 24 h; summary of the method: as §5
Aspergillus fumigatus [42] = assay: Antimicrobial activity against Aspergillus fumigatus isolate 47 after 24 hrs by Etest; details: isolate 47, 24 h
Aspergillus fumigatus [43] = assay: Antimicrobial activity against Aspergillus fumigatus isolate 39 by oxygen consumption method; summary of the method: as §1
Aspergillus fumigatus [44] = assay: Antimicrobial activity against Aspergillus fumigatus isolate 33 after 48 hrs by Etest; details: isolate 33, 48 h; summary of the method: as §5

In the case of CC[C@@H]([C@H](C)O)n1ncn(-c2ccc(N3CCN(c4ccc(OC[C@@H]5CO[C@@](Cn6cncn6)(c6ccc(F)cc6F)C5)cc4)CC3)cc2)c1=O [POSACONAZOLE], the MIC (Aspergillus fumigatus [1]) was ≤ 0.25 µg/mL, the MIC (Aspergillus fumigatus [2]) was ≤ 0.25 µg/mL and the MIC (Aspergillus fumigatus [3]) was 1 µg/mL (≈ 1.43 µM). The MIC (Aspergillus fumigatus [4]) was 0.25 µg/mL (≈ 0.357 µM), the MIC (Aspergillus fumigatus [5]) was 0.5 µg/mL (≈ 0.713 µM) and the MIC (Aspergillus fumigatus [6]) was 0.125 µg/mL (≈ 0.178 µM). For the same compound, the MIC (Aspergillus fumigatus [7]) was 0.25 µg/mL (≈ 0.357 µM), the MIC (Aspergillus fumigatus [8]) was 0.25 µg/mL (≈ 0.357 µM) and the MIC (Aspergillus fumigatus [9]) was 0.125 µg/mL (≈ 0.178 µM). For the same compound, the MIC (Aspergillus fumigatus [10]) was 0.125 µg/mL (≈ 0.178 µM), the MIC (Aspergillus fumigatus [11]) was ≤ 0.03 µg/mL and the MIC (Aspergillus fumigatus [12]) was ≤ 0.25 µg/mL. For the same compound, the MIC (Aspergillus fumigatus [13]) was 0.25 µg/mL (≈ 0.357 µM), the MIC (Aspergillus fumigatus [14]) was 0.25 µg/mL (≈ 0.357 µM) and the MIC (Aspergillus fumigatus [15]) was ≥ 0.5 µg/mL. For the same compound, the MIC (Aspergillus fumigatus [16]) was ≤ 0.25 µg/mL, the MIC (Aspergillus fumigatus [17]) was 0.125 µg/mL (≈ 0.178 µM) and the MIC (Aspergillus fumigatus [18]) was ≤ 0.25 µg/mL. The MIC (Aspergillus fumigatus [19]) was 0.25 µg/mL (≈ 0.357 µM), the MIC (Aspergillus fumigatus [20]) was 0.25 µg/mL (≈ 0.357 µM) and the MIC (Aspergillus fumigatus [21]) was 0.25 µg/mL (≈ 0.357 µM). It also gave an MIC (Aspergillus fumigatus [22]) of 0.25 µg/mL (≈ 0.357 µM), an MIC (Aspergillus fumigatus [23]) of 8 µg/mL (≈ 11.4 µM) and an MIC (Aspergillus fumigatus [24]) of 1 µg/mL (≈ 1.43 µM). It also gave an MIC (Aspergillus fumigatus [25]) of 0.06 µg/mL (≈ 0.0856 µM), an MIC (Aspergillus fumigatus [26]) of 0.125 µg/mL (≈ 0.178 µM) and an MIC (Aspergillus fumigatus [27]) of 0.05 µg/mL (≈ 0.0713 µM). For the same compound, the MIC (Aspergillus fumigatus [28]) was 0.125 µg/mL (≈ 0.178 µM), the MIC (Aspergillus fumigatus [29]) was 0.125 µg/mL (≈ 0.178 µM) and the MIC (Aspergillus fumigatus [30]) was 0.25 µg/mL (≈ 0.357 µM). For the same compound, the MIC (Aspergillus fumigatus [31]) was ≤ 0.25 µg/mL, the MIC (Aspergillus fumigatus [32]) was 0.125 µg/mL (≈ 0.178 µM) and the MIC (Aspergillus fumigatus [33]) was ≤ 0.25 µg/mL. The MIC (Aspergillus fumigatus [34]) was 0.125 µg/mL (≈ 0.178 µM), the MIC (Aspergillus fumigatus [35]) was ≤ 0.25 µg/mL and the MIC (Aspergillus fumigatus [36]) was 0.25 µg/mL (≈ 0.357 µM). For the same compound, the MIC (Aspergillus fumigatus [37]) was 0.25 µg/mL (≈ 0.357 µM), the MIC (Aspergillus fumigatus [38]) was 0.125 µg/mL (≈ 0.178 µM) and the MIC (Aspergillus fumigatus [39]) was 0.5 µg/mL (≈ 0.713 µM). For the same compound, the MIC (Aspergillus fumigatus [40]) was ≤ 0.25 µg/mL, the MIC (Aspergillus fumigatus [41]) was ≤ 0.03 µg/mL and the MIC (Aspergillus fumigatus [42]) was ≤ 0.03 µg/mL. The MIC (Aspergillus fumigatus [43]) was ≥ 0.5 µg/mL and the MIC (Aspergillus fumigatus [44]) was 0.25 µg/mL (≈ 0.357 µM).
